TRPC6 inh – blocks the mouse TRPC6 cation channel; HEK293-TRPC6, membrane potential dye, ACh-evoked depolarization; stronger effect = lower value; B-score at 10 µM; 1.1% of 310,000 active;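 active = B-score under library mean minus 3 SD, initial fluorescence not abnormally high, positive integrated signal ratio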;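 also: B-score derived from integrated fluorescence ratio over the kinetic read; more negative B-score means stronger inhibition of depolarization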
TRPC4 PAM – allosterically enhances the mouse TRPC4 cation channel. HEK293 TRPC4beta/mu-opioid, DAMGO EC20, Fluo-4 Ca2+ flux; stronger effect = higher value. 0.42% of 310,000 active. B-score at 10 µM. AID 2227;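 active = B-score of calcium response area above 5 SD of library B-scores, with initial fluorescence ratio within 5 SD of library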
Target sequence (Q9QUQ5 whole entry, looked up): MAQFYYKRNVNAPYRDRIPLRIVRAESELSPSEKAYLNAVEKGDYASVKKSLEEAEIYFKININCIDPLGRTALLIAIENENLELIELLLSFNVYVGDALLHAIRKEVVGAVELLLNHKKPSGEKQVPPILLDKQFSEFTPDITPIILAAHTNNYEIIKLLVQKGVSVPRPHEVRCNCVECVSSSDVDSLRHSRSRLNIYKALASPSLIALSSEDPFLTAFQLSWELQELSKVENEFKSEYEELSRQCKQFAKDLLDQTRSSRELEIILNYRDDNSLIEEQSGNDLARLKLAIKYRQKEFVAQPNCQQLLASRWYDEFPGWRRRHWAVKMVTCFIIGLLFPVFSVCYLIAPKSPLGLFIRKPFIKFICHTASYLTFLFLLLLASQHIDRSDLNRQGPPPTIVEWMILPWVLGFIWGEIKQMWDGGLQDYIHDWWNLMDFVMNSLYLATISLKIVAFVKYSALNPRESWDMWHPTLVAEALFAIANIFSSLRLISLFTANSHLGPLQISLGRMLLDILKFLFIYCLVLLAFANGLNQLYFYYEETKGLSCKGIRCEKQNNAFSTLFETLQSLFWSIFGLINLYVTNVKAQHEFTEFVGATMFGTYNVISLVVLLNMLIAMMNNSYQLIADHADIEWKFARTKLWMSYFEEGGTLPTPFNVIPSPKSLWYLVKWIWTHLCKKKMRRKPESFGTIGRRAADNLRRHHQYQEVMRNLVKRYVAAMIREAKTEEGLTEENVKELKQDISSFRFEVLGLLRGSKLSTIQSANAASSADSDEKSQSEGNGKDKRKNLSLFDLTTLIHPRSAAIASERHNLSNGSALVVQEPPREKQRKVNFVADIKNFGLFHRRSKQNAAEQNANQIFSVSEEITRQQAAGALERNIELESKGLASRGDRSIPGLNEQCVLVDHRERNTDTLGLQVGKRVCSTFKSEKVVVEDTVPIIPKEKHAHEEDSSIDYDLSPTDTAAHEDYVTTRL
TRPC4 block – TRPC4 (mouse) channel inhibition | Q9QUQ5 | HEK293 TRPC4beta/mu-opioid, DAMGO-evoked Fluo4 calcium flux; stronger effect = lower value | B-score at 10 µM | 0.39% of 300,000 active;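 active = B-score over 3 SD under the library average, no early fluorescence shift, positive overall ratio signal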
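Material: HEK293 cells with stable TRPC4beta plus mu-opioid receptor expression; probe or stimulus: DAMGO in two steps, submaximal then maximal; technique: Fluo4 calcium fluorescence by kinetic imaging, 5 s 1 Hz baseline; measure: integrated fluorescence ratio relative to baseline, converted to per-well B score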
TRPC4 agonist – opens the mouse TRPC4 cation channel; 0.49% of 310,000 active; Q9QUQ5; B-score at 10 µM; HEK293 TRPC4beta/mu-opioid, Fluo4 calcium fluorescence; stronger effect = higher value; AID 2237;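 active = B-score above 5 SD of library B-scores, and initial fluorescence ratio not above library mean plus 5 SD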;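 also: positive B-score marks a calcium rise read as TRPC4 activation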
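Material: TRPC4beta and mu-opioid receptor HEK293 stable cells | Incubation: 45 min room-temperature Fluo4 loading, 110 s read | Detection: Kinetic Fluo4 calcium fluorescence | Measure: Integrated baseline-normalised fluorescence ratio, converted to per-well B score | Benchmarks: Low control buffer alone, high control maximal DAMGO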
TRPC6 activator – mouse TRPC6 channel activation | 0.13% of 310,000 active | HEK293-TRPC6 membrane potential dye fluorescence; stronger effect = higher value | B-score at 10 µM | Q61143;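 active = B-score of the integrated fluorescence ratio above library mean plus 3 SD, and starting fluorescence ratio within library mean plus 5 SD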;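 also: higher score means more depolarization so channel activation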
HEK293 TRPC6 ctr – parental HEK293 nonspecific activity of TRPC6 modulators; membrane potential dye fluorescence; 51% of 2,400 active; shares compounds with TRPC6 inh; membrane potential signal change, % at 10 µM;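 active = membrane potential signal moves up or down beyond 5 SD from buffer-only wells, on both duplicate plates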
HEK293 MPD ctr 2 – second check of TRPC6 modulator effects in parental HEK293 cells. shares compounds with TRPC6 inh. membrane potential dye fluorescence; after compound, maximal acetylcholine stimulation. inhibition, % at 10 µM. 14% of 2,400 active;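 active = membrane potential signal drops by more than 5 SD from the mean control signal, in both duplicate plates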
TRPC4 ctr mod – mouse TRPC4 off-target activity of TRPC6 modulators | percent change from control (negative = decrease, positive = increase), % at 10 µM | AID 488927 | HEK293 TRPC4/mu-opioid, membrane potential fluorescence | 69% of 2,400 active | shares compounds with TRPC6 inh;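 active = membrane potential signal moved up or down beyond 5 SD of buffer control wells, in both duplicate plates, actives on both sides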
TRPC4/MOR inh 2 – second check of whether TRPC6 modulators also affect mouse TRPC4; shares compounds with TRPC6 inh; HEK293 TRPC4/mu-opioid, membrane potential dye fluorescence; stimulated with maximal-effect DAMGO; inhibition, % at 10 µM; 55% of 2,400 active;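 active = drop in membrane potential signal beyond 5 SD of the control wells in both duplicate plates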;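 also: TRPC4 counter screen for TRPC6 hits run under conditions tuned for TRPC6 not TRPC4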
TRPC6 inh conf – mouse TRPC6 inhibitor confirmation | shares compounds with TRPC6 inh | HEK293-TRPC6, membrane potential dye, ACh-evoked depolarization | inhibition, % at 10 µM | 43% of 3,300 active;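 active = fluorescence ratio falls more than 5 SD below the full-stimulation control mean, in both duplicate runs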;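 also: integrated fluorescence ratio of peak minus minimum over baseline after agonist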
TRPC6 act confirm – confirmation of mouse TRPC6 activators; shares compounds with TRPC6 inh; HEK293-TRPC6 membrane potential dye fluorescence, FDSS; activation, % at 10 µM; 11% of 2,800 active;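 active = ratio signal rise beyond 5 SD above unstimulated control wells' mean, seen in both duplicate runs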
Of the large screens only hits and unclear results are named; the others gave an inactive call (follow-up assays come after a bar, where shown). Rows were chosen to be rich in hits. Some 2.3% of all compounds tested hit in one or more screens of this group.

CCN(CC)CC#CCC(C)(c1ccccc1)c1ccccc1	TRPC6 inh -4.98 | HEK293 TRPC6 ctr 142.5% | HEK293 MPD ctr 2 inactive | TRPC4 ctr mod 36.5% | TRPC4/MOR inh 2 inactive | TRPC6 inh conf inactive
COc1ccc(CCNc2nc(C)nc3c2oc2ccccc23)cc1OC	none
COc1ccc(NC(=O)Cc2ccc(C)cc2)c([N+](=O)[O-])c1	none
CN1CCN(C(c2ccc(F)cc2)c2nnnn2Cc2cccs2)CC1 (stereo unspecified)	none
O=C(CN1C(=O)CCS(=O)(=O)c2ccccc21)Nc1ccc(F)cc1	none
CN(C)CCCN(C(=O)c1ccco1)c1nc2c(F)cc(F)cc2s1	TRPC6 inh -7.1 | HEK293 TRPC6 ctr -158% | HEK293 MPD ctr 2 inactive | TRPC4 ctr mod -34% | TRPC4/MOR inh 2 82% | TRPC6 inh conf 52% | TRPC6 act confirm inactive
CCN(CC)CCCNC(=O)CCC(=O)Nc1ccc2nc(N3CCC(C)CC3)cc(C)c2c1	TRPC6 inh -6.08 | HEK293 TRPC6 ctr 135.5% | HEK293 MPD ctr 2 inactive | TRPC4 ctr mod 22.5% | TRPC4/MOR inh 2 inactive | TRPC6 inh conf inactive
CCOC(=O)c1c(C)n(-c2ccccc2)c2ccc(O)c(CN(C)C)c12	TRPC6 inh -6.51 | HEK293 TRPC6 ctr -90.5% | HEK293 MPD ctr 2 inactive | TRPC4 ctr mod -17.5% | TRPC4/MOR inh 2 65.0% | TRPC6 inh conf 69.0% | TRPC6 act confirm inactive
Cc1ccc(-n2cc(CNCCN3CCOC3=O)c(-c3cccc(C)c3)n2)cc1	TRPC6 inh -5.8 | HEK293 TRPC6 ctr inactive | HEK293 MPD ctr 2 inactive | TRPC4 ctr mod 10% | TRPC4/MOR inh 2 58% | TRPC6 inh conf inactive | TRPC6 act confirm inactive
CCCC(=O)NC1C2CC3CC(C2)CC1C3 (stereo unspecified)	none
CCCNC(=O)c1c[nH]c2ccc(S(=O)(=O)N(C)c3ccc(OCC)cc3)cc2c1=O	none
CCc1ccccc1N(C(C)=O)c1nc(CCl)cs1	none
CCOC(=O)C1CCN(CC(O)COc2ccc(C(C)(C)CC)cc2)CC1 (stereo unspecified)	none
CCn1c(SCC(=O)Nc2ccc3c(c2)n(C)c(=O)n3C)nnc1-c1ccncc1	TRPC6 activator 12.4 | HEK293 TRPC6 ctr 246.5% | HEK293 MPD ctr 2 inactive | TRPC4 ctr mod 36.5% | TRPC4/MOR inh 2 inactive | TRPC6 inh conf inactive | TRPC6 act confirm 118.5%
Cc1c(C)n(CCN(C)C)c2ncnc(NCc3ccccc3)c12	none
COc1ccc(CCNC(=O)CN2CCN(Cc3ccccc3F)C2=O)cc1OC	none

Assay outcomes as filed in PubChem.
